Beta cell apopt: blocks beta cell apoptosis. INS-1E cytokine-induced death, ATP luminescence, 48 h; percent of positive-control rescue, neutral wells zero. protection from apoptosis, % (test concentration not listed). 300,000 compounds, 0.8% hits;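 active = Every replicate reaches about 75%, or at least half do and their mean reaches it too, limit read from the data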;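 also: higher means more ATP so stronger rescue from cytokine killing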
T cruzi repl: blocks replication of Trypanosoma cruzi; 300,000 compounds, 1.4% hits; inhibition, % (concentration not given with the values); T. cruzi beta-gal in NIH3T3, luminescence, 90 h;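 active = mean inhibition across valid replicates above about 55%, limit read from the data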;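 also: signal also drops with host cell toxicity which is not excluded here; higher percent means less beta-gal luminescence so fewer parasites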
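Assay system: NIH/3T3 fibroblasts plus reporter T. cruzi. Amount: NIH/3T3 cells, 5,000 per well. Buffer or medium: DMEM, 2% fetal bovine serum. Doses: compound pinned at 50 nL/well, DMSO. Schedule: ≥90 h infection period, 3 h prior cell attachment. Signal: luminescent β-galactosidase signal after 60 min lysis. Read-out: parasite load inhibition, %.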
Efflux pump mplx: antifungal efflux pump inhibition, Nile Red retention; S. cerevisiae Candida pump triplex; inhibition, % at 10 µM; 330,000 compounds, 0.44% hits;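 active = plate passing quality check with inhibition over a set limit, or well fluorescence over plate mean plus 4 SD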;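 also: Nile Red retained in pooled yeast measured as flow cytometry median fluorescence; higher means more Nile Red kept so more efflux inhibition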
WT yeast gro inh: growth inhibition of WT yeast, mitochondrial fusion screen; mitochondrial fusion phenotypic screen, WT strain; AID 1362; inhibition, % at 10 µM; 190,000 compounds, 2.1% hits; in the data active = inhibition above about 58%; tested in S. cerevisiae
CSC inhib: cancer stem cell inhibition; cancer stem cell-like cells viability, luminescence; inhibition, % at 7.5 µM; 300,000 compounds, 1.1% hits; AID 2717; in the data active = inhibition above about 75%; tested in HMLE shEcad cells
Mot1-301 SUMO: blocks SUMOylation pathway, rescuing yeast Mot1-301 growth | S. cerevisiae Mot1-301 growth rescue, ATP luminescence, 38.5C; percent above DMSO median, 100 means doubled | growth rescue, % at 18.8 µM | 320,000 compounds, 1% hits | AID 2716;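 active = every valid replicate shows activation above 250% relative to neutral control wells; inactive = the rest, any valid replicate at or below 250%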
A number is an active result; i = inactive; nt = not tested or not shown; + = active, no number. Only some compounds are listed: those with a hit (about 4.8% of all), similar ones and a draw of the others.

SMILES	Beta cell apopt	T cruzi repl	Efflux pump mplx	WT yeast gro inh	CSC inhib	Mot1-301 SUMO
CCN(CC)CCCOC(=O)C(OC(C)C)(c1ccccc1)c1ccccc1	nt	i	i	i	i	i
COc1ccccc1CN1CCN(Cc2ccc(Cl)cc2)CC1	i	58	i	i	i	i
Cc1ccc(OC(F)F)c(N2C(=O)C3C4CCC(O4)C3C2=O)c1 (stereo not given)	i	nt	i	nt	nt	i
Cc1nc(SCc2c(Cl)cccc2Cl)nc(OC(=O)N(C)C)c1C	i	i	i	nt	i	i
Cc1ccsc1C(=O)C1CCCN(Cc2cnc(N)nc2)C1 (stereo not given)	i	i	i	nt	i	i
Cc1ccsc1C(=O)C1CCCN(Cc2sc(N(C)C)nc2Cl)C1 (stereo not given)	i	i	i	i	i	i
Cc1cccc(-n2c(/C=C/c3ccc([N+](=O)[O-])o3)nc3ccccc3c2=O)c1	i	i	i	i	89	i
Cc1ccc(NP(=O)(Oc2ccccc2F)Oc2ccccc2F)cc1	i	i	i	i	i	i
NCCc1nc2ccccc2s1	i	i	i	i	i	i
Cc1oc(-c2ccccc2Cl)nc1CN1C(=O)CN=C(c2ccccc2)c2ccccc21	i	i	i	71	i	i
COc1cccc(CCNCc2cccc(C(F)(F)F)c2)c1	i	64	i	i	i	i
Cc1cccc(N=Cc2c(O)n(-c3ccccc3C)c(=O)[nH]c2=O)c1	i	i	i	i	i	280
Cc1ccc(N2C(=O)CC(=O)NC2=O)cc1Cl	i	i	i	nt	i	i
C/C=C(\C)C(=O)OC1C(C)=C2C(C1OC(=O)CCCCC)C(C)(OC(C)=O)CC(OC(=O)CCC)C1(O)C2OC(=O)C1(C)O (stereo not given)	107	i	i	nt	101	i
Cc1cccc(C2=NCC(=O)N(CC(=O)NCc3ccco3)c3sc4c(c32)CCCC4)c1	i	i	i	i	i	i
Fc1ccccc1N1CCN(Cc2c(F)cccc2F)CC1	i	i	i	i	i	i
CCOC(=O)C1CCN(C(C)C(=O)c2c[nH]c3ccccc23)CC1 (stereo not given)	i	i	i	nt	i	i
CN1CCc2cc(O)cc3c2[C@H]1Cc1ccc(O)c(O)c1-3	i	i	i	nt	i	i
COC(=O)C1=C(N)Oc2cc(C)oc(=O)c2C12C(=O)Nc1ccccc12 (stereo not given)	i	i	i	i	i	i
CN1C2CCC1/C(=C/c1ccccn1)C(=O)/C2=C\c1ccccn1	100	nt	i	81	i	i
CC1CN=C(Nc2ccccc2)S1 (stereo not given)	i	i	i	i	i	i
Clc1ccccc1CN1CCN(c2ccccc2Cl)CC1	i	i	i	70	i	i
C[C@@H]1O[C@@H](O[C@H]2C[C@@H](O)[C@]3(CO)[C@H]4[C@H](O)C[C@]5(C)[C@@H](C6=CC(=O)OC6)CC[C@]5(O)[C@@H]4CC[C@]3(O)C2)[C@H](O)[C@H](O)[C@H]1O	i	i	nt	i	95	i
O=c1[nH]c(=S)n(C2CC2)c(O)c1/C=N/Nc1ccccc1	i	i	i	58	i	282
CCC1=CCN(CCc2c(C)[nH]c3ccccc23)CC1	i	i	i	nt	i	i
SMILES	Beta cell apopt	T cruzi repl	Efflux pump mplx	WT yeast gro inh	CSC inhib	Mot1-301 SUMO
COc1ccc(CN2CCN(Cc3ccccc3OC)CC2)cc1	i	i	i	nt	i	i
CCC(C)n1c(O)c(/C=N/Nc2ccccc2)c(=O)[nH]c1=S (stereo not given)	i	i	i	i	83	355
COC(=O)C1=C(c2ccc(OC)c(OC)c2)C[C@@H]2CC[C@H]1N2C(=O)NCCCOC(C)C	i	nt	i	nt	i	i
COC1=CC(=O)[C@]2(C=C1OC)OC[C@@H]1Oc3c(ccc4c3C=CC(C)(C)O4)C(=O)[C@@H]12	126	nt	i	nt	i	i
CC(C)(O)[C@H]1O[C@H]2CC[C@@]3(C)[C@@](O)(CC[C@H]4Cc5c([nH]c6ccccc56)[C@@]43C)C2=CC1=O	i	i	i	74	i	i
CN1CCc2nc3sc(C#N)c(N)c3c(-c3cccs3)c2C1	i	67	i	i	i	i
Ic1ccccc1CN[C@@H]1C2CCN(CC2)[C@@H]1C(c1ccccc1)c1ccccc1	nt	nt	i	nt	nt	nt
Cc1ccc(NC(=O)[C@@H](NC(=O)N2C[C@H]3C[C@@H](C2)c2cccc(=O)n2C3)C(C)C)cc1	i	i	i	nt	i	i
O=C(NCC(c1cccnc1)N1CCN(c2ccccc2F)CC1)Oc1ccccc1 (stereo not given)	i	65	i	i	i	i
COC(=O)C[C@]1(C(=O)OC)CN(C#N)N(c2ccc(Cl)cc2)C12c1ccccc1-c1ccccc12	112	i	i	i	i	412
CN(C)CCCNCC(=O)Nc1ccc(Cl)cc1C(=O)c1ccccc1	i	i	i	i	i	i
COc1ccc(N2CCN(C(CNC(=O)Oc3ccccc3)c3cccnc3)CC2)cc1 (stereo not given)	i	62	i	i	i	i
Cc1nc2ccc(P(=O)(O)O)cc2s1	i	i	i	i	i	i
CCc1ccc(N2C(=O)NC(=O)/C(=C\C=C\c3ccco3)C2=O)cc1	i	i	i	nt	116	i
Cc1ccsc1C(=O)C1CCCN(Cc2cnn(C(C)C)c2)C1 (stereo not given)	i	66	i	i	i	i
COC(=O)C1=C(c2c(C)noc2C)C[C@@H]2CC[C@H]1N2C(=O)NCCOc1ccc(OC)cc1	i	nt	i	nt	i	i
CCOC(=O)CC1=C(C(=O)OCC)C2(C(=O)N1CC(=O)OC)C(C#N)=C(N)Oc1ccccc12 (stereo not given)	i	i	i	66	i	i
C=CCn1c(O)c(C(CC)=Nc2ccc(N(C)C)cc2)c(=O)[nH]c1=O	i	i	i	nt	i	i
CNC(=O)O/N=C/c1nn(C(=O)C(C)(C)C)cc1Br	i	i	i	nt	i	i
CC(C)(C)C(=O)OC[N+](C)(C)CCOC(=O)C(O)(c1ccccc1)C1CCCC1 (stereo not given)	i	i	i	i	i	i
Oc1ccc2c3c1OC1c4oc5ccccc5c4C[C@@]4(O)[C@@H](C2)N(CC2CC2)CC[C@]314 (stereo not given in full)	nt	nt	i	nt	nt	nt
COc1cccc(OCc2cc(C(=O)N3C[C@H]4C[C@@H](C3)c3cccc(=O)n3C4)no2)c1	nt	i	nt	nt	nt	nt
O=c1[nH]c(=S)n(-c2ccccc2F)c(O)c1C=Nc1ccc(N2CCOCC2)cc1	i	i	i	i	i	+
Clc1ccc(NC2=NCCCS2)cc1Cl	i	55	i	nt	i	i
C[C@]12CCC3C(CC[C@H]4C[C@H](O)CC[C@]34C)C1[C@@H](O)C[C@@H]2O (stereo not given in full)	i	nt	i	nt	i	i

Assay outcomes: PubChem BioAssay, several laboratories
